Data on one compound can be found in ChEMBL document CHEMBL4130635, “2,4-Diaminoquinazolines as Dual Toll-like Receptor (TLR) 7/8 Modulators for the Treatment of Hepatitis B Virus” (J Med Chem, 2018).

Structures are written as SMILES. The source made the active and inactive calls. No cut-off for these calls is given here.

Series [1] has as its system Toll-like receptor 7/8 (Homo sapiens). Kind of series: Agonist activity at TLR7/8 in human PBMCs assessed as decrease in intracellular HBV RNA levels in human hepatocytes infected with HBV genotype C for 12 days followed by exposure to conditioned supernatant from up to 5 uM compound treated PBMCs measured after 42 days.
Series [2] has as its system Liver. Kind of series: Proinflammatory activity in C57BL/6J mouse liver assessed as IL-1beta levels at 30 mg/kg, po by multiplex assay. It is filed as functional.
Series [3] relates to Toll-like receptor 7/8 (Homo sapiens). Kind of series: Agonist activity at TLR7/8 in human PBMCs assessed as decrease in intracellular HBV-rcDNA levels in human hepatocytes infected with HBV genotype C for 12 days followed by exposure to conditioned supernatant from up to 5 uM compound treated PBMCs measured after 42 days.
Series [4] is described as follows: Tmax in Sprague-Dawley rat liver at 10 mg/kg, po. It is filed as ADME, organism-based.
Series [5] deals with Cynomolgus monkey. Kind of series: Induction of ISG response in cynomolgus monkey plasma assessed as upregulation of Oas1b mRNA expression at 1 mg/kg, po after 24 hrs by Fluidigm RT-qPCR analysis (reference value: 1). It is filed as functional, Macaca fascicularis. A digest of the protocol: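 Cynomolgus monkeys, single oral doses of 1, 3, 9 and 30 mg/kg with a planned 2-week wash-out between doses. Systemic ISG (ISG15, Mx1, OAS1) mRNA was measured by Fluidigm RT-qPCR at 1, 2, 4, 8 and 24 h postdose.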

The target of series [6] is TLR7 and TLR8 (Homo sapiens) (UniProt Q9NYK1+Q9NR97). Briefly: Agonist activity at TLR7/8 in human PBMCs co-cultured with primary human hepatocytes infected with HBV genotype C for 12 days assessed as increase in fractalkine sCD40L levels up to 5 uM measured after 42 days.
The subject of series [7] is Cynomolgus monkey. Briefly: Induction of IFNalpha levels in cynomolgus monkey plasma at 3 mg/kg, po after 24 hrs by ELISA. It is filed as functional, Macaca fascicularis. The gist of the method:
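Healthy cynomolgus monkeys given single oral doses of 1, 3, 9 and 30 mg/kg, with a 2-week wash-out planned between doses. Systemic cytokine levels in plasma were sampled at 0.5, 1, 2, 4, 9 and 24 h postdose.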

In series [8] the test system is Liver. Kind of series: Proinflammatory activity in C57BL/6J mouse liver assessed as IL-1beta levels at 3 mg/kg, po by multiplex assay. It is filed as functional.
The target in series [9] is T1, Toll-like receptor 7 (Homo sapiens) (UniProt Q9NYK1).
T1 sequence (whole entry): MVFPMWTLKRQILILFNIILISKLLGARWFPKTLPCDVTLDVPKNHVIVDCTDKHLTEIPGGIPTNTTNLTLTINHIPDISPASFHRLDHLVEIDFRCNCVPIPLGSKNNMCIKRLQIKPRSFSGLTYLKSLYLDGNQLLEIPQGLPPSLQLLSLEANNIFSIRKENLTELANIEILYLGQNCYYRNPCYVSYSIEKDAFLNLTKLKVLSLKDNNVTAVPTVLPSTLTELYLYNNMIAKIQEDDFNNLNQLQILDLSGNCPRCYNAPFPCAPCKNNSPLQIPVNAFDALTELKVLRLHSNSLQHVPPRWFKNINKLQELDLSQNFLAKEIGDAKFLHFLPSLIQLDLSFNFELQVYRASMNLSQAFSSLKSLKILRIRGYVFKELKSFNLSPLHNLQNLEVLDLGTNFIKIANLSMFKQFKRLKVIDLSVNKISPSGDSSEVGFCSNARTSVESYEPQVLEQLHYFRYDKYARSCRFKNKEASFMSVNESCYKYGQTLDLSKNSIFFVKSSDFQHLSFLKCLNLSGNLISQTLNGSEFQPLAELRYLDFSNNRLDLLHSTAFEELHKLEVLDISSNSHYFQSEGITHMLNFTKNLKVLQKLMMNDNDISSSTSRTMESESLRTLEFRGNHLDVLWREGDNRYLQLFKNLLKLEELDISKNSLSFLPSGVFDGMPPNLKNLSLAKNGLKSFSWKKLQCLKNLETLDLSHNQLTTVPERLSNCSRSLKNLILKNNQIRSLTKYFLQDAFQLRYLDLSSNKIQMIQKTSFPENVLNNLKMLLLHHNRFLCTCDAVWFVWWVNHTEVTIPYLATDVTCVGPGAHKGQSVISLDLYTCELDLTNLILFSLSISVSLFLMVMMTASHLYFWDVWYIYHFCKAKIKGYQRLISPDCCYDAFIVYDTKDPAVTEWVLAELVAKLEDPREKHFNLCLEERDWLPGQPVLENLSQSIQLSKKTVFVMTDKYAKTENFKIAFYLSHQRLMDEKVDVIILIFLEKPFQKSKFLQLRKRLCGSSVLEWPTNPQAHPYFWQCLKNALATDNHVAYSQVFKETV
Kind of series: Agonist activity at human TLR7 expressed in HEK293 cells assessed as induction of receptor activation incubated for 6 hrs by NF-kappaB-luciferase reporter gene assay. It is filed as cell-based. A digest of the protocol: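 HEK cell-based assay using a wild-type TLR7 expression vector; a parallel TLR8 vector construct served for selectivity. Results are expressed as lowest effective concentration (LEC), averaged over independent experiments where determined two or more times. A separate HEK 293 cytotoxicity (TOX) assay gave CC50 alongside.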

Series [10] has as its system Liver. Kind of series: Proinflammatory activity in C57BL/6J mouse liver assessed as CXCL-1 levels at 10 mg/kg, po by multiplex assay (reference value: 25 pg/g). It is filed as functional.
The next series has as its system Plasma. Briefly: Anti-inflammatory activity in C57BL/6J mouse plasma assessed as IL-10 levels at 30 mg/kg, po by multiplex assay (reference value: 120 pg/ml). It is filed as functional. A digest of the protocol: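 Single oral gavage in 20% HP-β-CD to healthy C57BL/6 mice, groups of 15 at 0.3, 1, 3, 10 or 30 mg/kg. Three mice per group sacrificed at 0.5, 1, 2, 4 or 7 h. Plasma and liver cytokines by multiplex, maximum level reported, rounded to nearest multiple of 5.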

Series [11] can be described thus: Selectivity index, ratio of compound concentration causing induction of AST level in primary human hepatocytes infected with HBV genotype C for 12 days followed by exposure to conditioned supernatant from at 5 uM compound treated PBMCs measured after 42 days to Agonist activity at human TLR7 expressed in HEK293 cells.
Series [12] can be described thus: Cmax in C57BL/6J mouse plasma at 3 mg/kg, po by LC-MS analysis. It is filed as ADME, organism-based. Set-up: dose 3 mg/kg, route oral. The gist of the method:
(§1)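 Healthy C57BL/6 mice, groups of 15, given a single oral dose (0.3, 1, 3, 10 or 30 mg/kg) in 20% HP-β-CD. Blood drawn at 0.5 h. Three mice per group sacrificed at 0.5, 1, 2, 4 or 7 h, and compound in plasma and liver measured by LC−MS. Values rounded to whole numbers.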

The nature of series [13]: Drug uptake in C57BL/6J mouse liver at 30 mg/kg, po by LC-MS analysis. It is filed as ADME, organism-based. Conditions: in vivo. A digest of the protocol: as §1
The subject of series [14] is Cynomolgus monkey. Briefly: Activation of monocytes in cynomolgus monkey plasma assessed as upregulation of IL1Ra levels at 1 mg/kg, po after 24 hrs by Luminex assay (reference value: 320 pg/ml). It is filed as functional, Macaca fascicularis.

Chain of TLR7 and TLR8 (Homo sapiens) (Q9NR97 whole entry, looked up, one chain of several): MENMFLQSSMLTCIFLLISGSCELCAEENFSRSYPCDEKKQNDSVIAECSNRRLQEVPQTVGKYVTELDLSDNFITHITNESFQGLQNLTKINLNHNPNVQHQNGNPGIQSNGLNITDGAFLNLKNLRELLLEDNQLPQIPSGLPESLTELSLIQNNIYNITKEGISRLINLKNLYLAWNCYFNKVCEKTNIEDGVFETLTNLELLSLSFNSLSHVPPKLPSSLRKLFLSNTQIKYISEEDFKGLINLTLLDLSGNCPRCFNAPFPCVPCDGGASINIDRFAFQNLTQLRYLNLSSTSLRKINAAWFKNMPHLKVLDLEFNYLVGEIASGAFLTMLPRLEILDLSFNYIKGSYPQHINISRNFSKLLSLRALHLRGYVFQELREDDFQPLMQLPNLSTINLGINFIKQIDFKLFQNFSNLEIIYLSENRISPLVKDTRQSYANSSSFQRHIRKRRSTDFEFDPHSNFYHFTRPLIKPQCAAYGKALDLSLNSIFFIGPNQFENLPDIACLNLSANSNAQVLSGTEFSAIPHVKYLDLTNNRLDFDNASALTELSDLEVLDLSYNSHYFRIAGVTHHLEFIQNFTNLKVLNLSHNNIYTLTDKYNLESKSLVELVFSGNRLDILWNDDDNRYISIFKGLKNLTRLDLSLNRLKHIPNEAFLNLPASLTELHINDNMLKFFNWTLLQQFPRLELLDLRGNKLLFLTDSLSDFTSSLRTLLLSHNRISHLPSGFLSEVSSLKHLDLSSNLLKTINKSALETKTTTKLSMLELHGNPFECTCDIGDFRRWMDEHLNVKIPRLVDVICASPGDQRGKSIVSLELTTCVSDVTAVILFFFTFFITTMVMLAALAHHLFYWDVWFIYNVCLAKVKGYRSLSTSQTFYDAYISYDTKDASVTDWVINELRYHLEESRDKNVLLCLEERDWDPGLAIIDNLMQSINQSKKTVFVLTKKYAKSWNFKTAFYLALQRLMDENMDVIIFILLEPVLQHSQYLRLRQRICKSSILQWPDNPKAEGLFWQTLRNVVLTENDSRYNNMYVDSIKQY

Turning to `CCC[C@@H](CCO)Nc1nc(N)nc2c(F)cccc12`, the outcome in series [1], in [3] and in series [6] was Active. Besides, the Activity is 56615 pg/g with Liver [2]; above 51200 pg/mL in the series with Cynomolgus monkey [7]; 22925 pg/g in the series with Liver [8]; 48485 pg/g in the series on Liver [10]; 5170 pg/mL with Plasma; 805 pg/mL with Cynomolgus monkey [14]. Further, in series [4], the Tmax turned out to be 30 min. In addition, the “fold change (FC)” value in the series with Cynomolgus monkey [5] is listed as 180. Further, the MEC in series [9] is 0.15 µM. Besides, the Ratio in [11] was 25. The same compound returned a Cmax in series [12] of 22 ng/mL. In series [13], this compound showed a Drug uptake of 462 ng/g.
